Measurements from ChEMBL document CHEMBL1821706, “Unprecedented citrinin trimer tricitinol B functions as a novel topoisomerase IIα inhibitor” (J Med Chem, 2011).
The source made the active and inactive calls. The calls are words filed in the database; no cut-off is given here.

Assays:
HMEC [1] = experiment: Selectivity ratio of IC50 for human HMEC cells to IC50 for Rh30 cells
HL-60 [2] = experiment: Induction of apoptosis in human HL60 cells assessed as DNA ladder formation after 24 hrs using Annexin-V/PI double-staining by flow cytometric analysis; format: functional, cell-based
Procedure, shortened: (§1)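 HL60 cells were treated with 2.5, 5.0, 7.5 or 10.0 μM for 24 h for DNA ladder analysis, representative of three experiments. Apoptotic fractions were measured after 2.5–10 μM for 24 h, or 10 μM over a time course, by Annexin/PI staining and flow cytometry (early plus late apoptotic cells), as mean ± SD of three experiments.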

[3] = target: DNA topoisomerase 2-alpha (Homo sapiens) (UniProt P11388); experiment: Inhibition of human topoisomerase 2alpha-mediated prestrand-passage DNA religation after 6 mins by agarose gel electrophoresis
Chain of DNA topoisomerase 2-alpha (Homo sapiens) (P11388 whole entry): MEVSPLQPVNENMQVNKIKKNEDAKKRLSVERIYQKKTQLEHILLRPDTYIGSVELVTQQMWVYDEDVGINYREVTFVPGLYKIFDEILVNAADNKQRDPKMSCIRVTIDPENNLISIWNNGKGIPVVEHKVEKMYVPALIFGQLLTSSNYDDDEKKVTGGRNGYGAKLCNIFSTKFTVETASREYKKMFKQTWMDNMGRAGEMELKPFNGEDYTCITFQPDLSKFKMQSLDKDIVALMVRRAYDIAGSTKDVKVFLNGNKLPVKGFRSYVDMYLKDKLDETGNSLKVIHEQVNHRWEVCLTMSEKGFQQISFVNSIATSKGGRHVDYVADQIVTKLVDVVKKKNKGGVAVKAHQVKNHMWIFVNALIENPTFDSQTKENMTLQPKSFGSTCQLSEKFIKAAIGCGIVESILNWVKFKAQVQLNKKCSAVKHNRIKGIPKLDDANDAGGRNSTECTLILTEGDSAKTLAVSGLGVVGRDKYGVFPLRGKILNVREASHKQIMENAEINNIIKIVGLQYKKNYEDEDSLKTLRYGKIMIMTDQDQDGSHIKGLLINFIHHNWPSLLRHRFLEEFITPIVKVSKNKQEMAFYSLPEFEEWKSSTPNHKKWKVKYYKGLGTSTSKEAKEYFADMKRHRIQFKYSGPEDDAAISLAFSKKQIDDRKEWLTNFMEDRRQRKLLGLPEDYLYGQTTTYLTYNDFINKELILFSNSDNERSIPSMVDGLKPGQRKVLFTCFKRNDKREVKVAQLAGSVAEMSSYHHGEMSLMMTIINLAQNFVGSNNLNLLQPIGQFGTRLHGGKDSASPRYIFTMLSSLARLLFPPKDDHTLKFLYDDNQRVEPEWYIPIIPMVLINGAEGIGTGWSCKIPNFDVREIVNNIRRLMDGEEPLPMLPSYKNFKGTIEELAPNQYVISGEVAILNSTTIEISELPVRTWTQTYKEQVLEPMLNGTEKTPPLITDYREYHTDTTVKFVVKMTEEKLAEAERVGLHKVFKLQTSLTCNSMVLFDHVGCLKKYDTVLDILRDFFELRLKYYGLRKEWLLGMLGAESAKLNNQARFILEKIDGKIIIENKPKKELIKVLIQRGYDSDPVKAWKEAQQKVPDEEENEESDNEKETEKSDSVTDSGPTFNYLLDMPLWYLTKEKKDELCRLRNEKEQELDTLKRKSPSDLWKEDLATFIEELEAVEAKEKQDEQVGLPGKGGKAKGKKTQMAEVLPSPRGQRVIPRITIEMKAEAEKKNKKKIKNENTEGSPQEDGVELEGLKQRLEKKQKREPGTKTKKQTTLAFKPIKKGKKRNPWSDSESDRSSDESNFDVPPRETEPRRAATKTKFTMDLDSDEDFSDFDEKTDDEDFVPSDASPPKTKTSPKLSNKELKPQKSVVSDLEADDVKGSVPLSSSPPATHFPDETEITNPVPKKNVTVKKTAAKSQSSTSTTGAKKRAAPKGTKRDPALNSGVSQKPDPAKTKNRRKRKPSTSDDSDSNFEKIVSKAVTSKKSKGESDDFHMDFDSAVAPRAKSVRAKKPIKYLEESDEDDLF
Procedure, shortened: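 Topo II (6 units) with 0.25 μg supercoiled pBR322 in cleavage buffer with 5 mM CaCl2; equilibrium at 37 °C for 6 min. Compound added just before religation. Cleavage complex trapped with EDTA, NaCl added to block recleavage, samples put on ice. Religation started with cold MgCl2 (8.5 mM final), stopped with SDS, then 1% agarose electrophoresis.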

HCT-116 [4] = experiment: Induction of apoptosis in human HCT116 cells assessed as activation of caspase 9 at 2.5 to 10 uM after 24 hrs by Western blotting; format: functional, cell-based
Procedure, shortened: (§2)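 Cells (2×10^5/mL) were exposed to 2.5–10 μM for 24 h, then whole-cell lysates were made. Pro-/cleaved caspase-3, caspase-8, pro-/cleaved caspase-9, PARP (116 kDa full length, 85 kDa fragment) and Bid were probed by Western blot with ECL detection.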

HMEC [5] = experiment: Selectivity ratio of IC50 for human HMEC cells to IC50 for PC3 cells
[6] = target: DNA topoisomerase 2-alpha (Homo sapiens) (UniProt P11388); experiment: Induction of human topoisomerase 2alpha-mediated prestrand-passage DNA cleavage after 6 mins by agarose gel electrophoresis
Procedure, shortened: (§3)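 Supercoiled pBR322 (0.25 μg) was incubated with 6 units of topo II in cleavage buffer containing 5 mM MgCl2 at 37 °C for 6 min; the post-strand-passage reactions also received 1 mM APPNHP. Reactions were stopped with SDS and proteinase K, digested at 50 °C for 30 min, heated to 70 °C, and run on 1% agarose gels.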

HL-60 [7] = experiment: Induction of apoptosis in human HL60 cells assessed as DNA ladder formation at 2.5 to 10 uM after 24 hrs using Annexin-V/PI double-staining by flow cytometric analysis; format: functional; procedure, shortened: as §1
HL-60 [8] = experiment: Induction of DNA damage in human HL60 cells assessed as increased histone H2AX expression at 20 uM agarose gel electrophoresis; format: functional, cell-based; conditions: TDE = time-dependent effect
HMEC [9] = experiment: Selectivity ratio of IC50 for human HMEC cells to IC50 for MKN45 cells
HCT-116 [10] = experiment: Induction of apoptosis in human HCT116 cells assessed as increase in cleaved PARP levels after 24 hrs by Western blotting; format: functional, cell-based; procedure, shortened: as §2
MCF7 [11] = experiment: Selectivity ratio of IC50 for human HMEC cells to IC50 for MCF7 cells
[12] = target: DNA topoisomerase 2-alpha (Homo sapiens) (UniProt P11388); experiment: Induction of human topoisomerase 2alpha-mediated poststrand-passage DNA cleavage after 6 mins by agarose gel electrophoresis; procedure, shortened: as §3
HL-60 [13] = experiment: Induction of apoptosis in human HL60 cells assessed as activation of caspase 8 at 2.5 to 10 uM after 24 hrs by Western blotting; format: functional, cell-based; procedure, shortened: as §2
HCT-116 [14] = experiment: Induction of apoptosis in human HCT116 cells assessed as decrease in procaspase 3 expression after 24 hrs by Western blotting; format: functional, cell-based; procedure, shortened: as §2
HMEC [15] = experiment: Selectivity ratio of IC50 for human HMEC cells to IC50 for SGC7901 cells
HMEC [16] = experiment: Selectivity ratio of IC50 for human HMEC cells to IC50 for KB cells
[17] = target: DNA topoisomerase 2-alpha (Homo sapiens) (UniProt P11388); experiment: Inhibition of human topoisomerase 2alpha-mediated relaxation of supercoiled pBR322 DNA after 30 mins by agarose gel electrophoresis
Procedure, shortened: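 Supercoiled pBR322 (0.25 μg) incubated with 0.75 unit topo IIα at 37 °C for 30 min. SDS stop. Supercoiled and relaxed forms resolved on 1% agarose/TAE, ethidium bromide stain.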

HMEC [18] = experiment: Cytotoxicity against human HMEC cells after 72 hrs by MTT assay; format: cell-based
HL-60 [19] = experiment: Induction of apoptosis in human HL60 cells assessed as DNA ladder formation at 2.5 to 10 uM using Annexin-V/PI double-staining by flow cytometric analysis; format: functional, cell-based; conditions: TDE = time-dependent effect; procedure, shortened: as §1
A-431 = experiment: Cytotoxicity against human A431 cells after 72 hrs by SRB assay; format: functional, cell-based; conditions: A-431, 72 h, pooled result: one value given for 15 cell lines, strains, targets or settings
Procedure, shortened: (§4)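 Adherent human tumour lines were seeded and exposed in triplicate to graded compound concentrations at 37 °C for 72 h. Growth was read by sulforhodamine B staining. IC50 (50% growth inhibition) was obtained by the Logit method from at least three independent experiments and reported as mean ± SD.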

MCF7 [20] = experiment: Cytotoxicity against adriyamycin-resistant human MCF7 cells over expressing P-glycoprotein after 72 hrs by SRB assay; format: functional, cell-based; conditions: MCF7, 72 h; procedure, shortened: as §4
HCT-116 [21] = experiment: Induction of apoptosis in human HCT116 cells assessed as activation of caspase 8 at 2.5 to 10 uM after 24 hrs by Western blotting; format: functional, cell-based; procedure, shortened: as §2
HL-60 [22] = experiment: Cytotoxicity against human HL60 cells after 72 hrs by MTT assay; format: functional, cell-based; conditions: HL-60, 72 h
Procedure, shortened: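 Cells were treated in triplicate with graded concentrations for 72 h at 37 °C and read by MTT. IC50 is the concentration giving 50% growth inhibition, derived by the Logit method from at least three independent experiments and given as mean ± SD.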

[23] = target: DNA topoisomerase 2-alpha (Homo sapiens) (UniProt P11388); experiment: Inhibition of human topoisomerase 2alpha-mediated unwinding of linearized pBR322 assessed as DNA intercalation at 8 to 200 uM
Procedure, shortened: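 Unwinding (intercalation) test: EcoRI-linearized pBR322 (0.1 μg) incubated with compound and 2 units T4 DNA ligase in ligase buffer at 22 °C for 30 min. Stopped at 60 °C for 10 min, compound removed by phenol extraction, ligation products resolved on agarose gel.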

HCT-116 [24] = experiment: Induction of apoptosis in human HCT116 cells assessed as accumulation at S phase at 5 uM after 24 hrs using PI staining based flow cytometric analysis (reference value: 27%)

inhibition [3]: Dose-dependent effect
Activity [6]: Dose-dependent effect
Activity [12]: Dose-dependent effect
inhibition [17]: Dose-dependent effect
inhibition [23]: Active
Structure (SMILES): COC1O[C@H](C)[C@@H](C)c2c(C)c3c(c(O)c21)[C@@H]1O[C@H](C)[C@@H](C)c2c(C)c(O)c([C@H]4O[C@H](C)[C@@H](C)c5c(C)c(O)cc(O)c54)c(c21)O3 (stereo not given in full) [TRICITRINOL B]
Ratio IC50 (HMEC [1]): 2
Activity (HL-60 [2]): Dose-dependent effect
Activity (HCT-116 [4]): Active
Ratio IC50 (HMEC [5]): 2
Activity (HL-60 [7]): 10%
Activity (HL-60 [8]): tde
Ratio IC50 (HMEC [9]): 2
Activity (HCT-116 [10]): Dose-dependent effect
Ratio IC50 (MCF7 [11]): 2
Activity (HL-60 [13]): Active
Activity (HCT-116 [14]): Dose-dependent effect
Ratio IC50 (HMEC [15]): 2
Ratio IC50 (HMEC [16]): 2
IC50 (HMEC [18]): 7.89 µM
Activity (HL-60 [19]): tde
IC50 (A-431): 4.83 µM
IC50 (MCF7 [20]): 7.41 µM
Activity (HCT-116 [21]): Active
IC50 (HL-60 [22]): 3.2 µM
Activity (HCT-116 [24]): 20.42%
